The text below walks through data of ChEMBL document CHEMBL4184179, “Synthesis and biological evaluation of novel synthetic chalcone derivatives as anti-tumor agents targeting Cat L and Cat K” (Bioorg Med Chem, 2018).

Test [1] deals with HCT-116. Briefly: Antiproliferative activity against human HCT116 cells after 48 hrs by MTT assay. Format: functional, cell-based. The settings on record: for IC50: HCT-116, 48 h. An outline of the steps:
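Cells grown in RPMI 1640 with 10% FBS; about 4×10^3 cells per well seeded, held 24 h at 37°C in 5% CO2, then exposed to compounds at six concentrations (0.001–100 μM) for 48 h. MTT added at 0.5 mg/mL final for 4 h at 37°C, formazan dissolved in DMSO, absorbance read at 540 nm.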
(Tetrazolium assays rely on reduction of a dye to a coloured formazan, in cell work by metabolically active cells.)

Test [2] deals with MCF7. Briefly: Antiproliferative activity against human MCF7 cells after 48 hrs by MTT assay. Format: functional, cell-based. The settings on record: for IC50: MCF7, 48 h.
Test [3] concerns 143B. Briefly: Antiproliferative activity against human 143B cells after 48 hrs by MTT assay. Format: functional, cell-based.
The target of test [4] is T1, Cathepsin K (Homo sapiens) (UniProt P43235).
T1 sequence (whole entry): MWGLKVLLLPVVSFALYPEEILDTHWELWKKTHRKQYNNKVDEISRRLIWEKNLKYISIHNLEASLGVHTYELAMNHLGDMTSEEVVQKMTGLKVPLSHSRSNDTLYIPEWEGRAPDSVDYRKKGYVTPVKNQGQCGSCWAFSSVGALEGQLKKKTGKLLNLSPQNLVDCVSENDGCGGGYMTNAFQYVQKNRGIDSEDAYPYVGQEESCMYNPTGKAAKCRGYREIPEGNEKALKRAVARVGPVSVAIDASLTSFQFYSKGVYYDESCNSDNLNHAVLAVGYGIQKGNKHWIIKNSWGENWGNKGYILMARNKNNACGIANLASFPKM
Kind of test: Inhibition of recombinant human Cathepsin-K at 5 uM preincubated for 15 mins followed by Z-Phe-Arg-AMC addition measured after 30 mins by fluorescence assay relative to control. The method, boiled down: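 Recombinant human Cat K (5.5 ng/mL) in 50 mM sodium acetate, 2.5 mM EDTA, 1 mM DTT, pH 6.0, preincubated with compound (5 μM screen) 15 min at 37°C. Reaction started with Z-Phe-Arg-AMC (10 μM, as added). Fluorescence (ex 355/em 460 nm) read after 30 min; inhibition rate calculated from intensity.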

Test [5] concerns the target Procathepsin L (Homo sapiens) (UniProt P07711). Briefly: Inhibition of Cathepsin-L (unknown origin) at 5 uM preincubated for 15 mins followed by Z-Phe-Arg-AMC addition measured after 30 mins by fluorescence assay relative to control. The method, boiled down:
(§1)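 Run as for the Cat K assay: enzyme in 50 mM sodium acetate, 2.5 mM EDTA, 1 mM DTT, pH 6.0, compounds screened at 5 μM, 15 min preincubation at 37°C, substrate added, fluorescence (ex 355/em 460 nm) read at 30 min. Substrates: Cat B Z-Arg-Arg-AMC; Cat S Ac-Lys-Gln-Lys-Leu-Arg-AMC; Cat L as for Cat K.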

Test [6] deals with Cathepsin B (Homo sapiens) (UniProt P07858). Kind of test: Inhibition of Cathepsin-B (unknown origin) at 5 uM preincubated for 15 mins followed by Z-Arg-Arg-AMC addition measured after 30 mins by fluorescence assay relative to control. An outline of the steps:
as §1

Test [7] deals with Cathepsin S (Homo sapiens) (UniProt P25774). Briefly: Inhibition of Cathepsin-S (unknown origin) at 5 uM preincubated for 15 mins followed by Ac-Lys-Gln-Lys-Leu-Arg-AMC addition measured after 30 mins by fluorescence assay relative to control. An outline of the steps: as §1
Sequence of Cathepsin S (Homo sapiens) (P25774 115-331 limits assumed): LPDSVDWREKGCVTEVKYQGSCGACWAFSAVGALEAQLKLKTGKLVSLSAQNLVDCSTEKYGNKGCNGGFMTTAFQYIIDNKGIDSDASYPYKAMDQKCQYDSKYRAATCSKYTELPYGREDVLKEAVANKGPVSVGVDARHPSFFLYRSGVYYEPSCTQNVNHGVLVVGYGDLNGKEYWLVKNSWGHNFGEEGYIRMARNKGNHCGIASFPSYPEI

Sequence of Procathepsin L (Homo sapiens) (P07711 114-333 limits assumed): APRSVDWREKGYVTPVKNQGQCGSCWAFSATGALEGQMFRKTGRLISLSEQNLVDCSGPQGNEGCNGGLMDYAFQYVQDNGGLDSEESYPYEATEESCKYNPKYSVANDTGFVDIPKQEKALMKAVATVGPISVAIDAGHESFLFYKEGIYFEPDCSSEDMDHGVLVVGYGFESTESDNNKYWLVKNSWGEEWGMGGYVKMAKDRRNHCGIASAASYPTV

One may read the IC50 as the concentration that gives 50% inhibition. The low end stands for higher potency, the high end for lower potency. With `Cc1ccc(C(=O)Nc2cccc(/C=C/C(=O)c3nc4ccccc4[nH]3)c2)cc1`, the IC50 was 1.66 µM in test [1], 9.69 µM in test [2] and 6.56 µM in test [3].

Turning to `O=C(Nc1cccc(/C=C/C(=O)c2nc3ccccc3[nH]2)c1)c1cccc(C(F)(F)F)c1`, the IC50 in test [1] was determined as 3.36 µM; in test [2], 21.5 µM; in test [3], 9.57 µM.

As a reminder, the inhibition is the percentage by which the read-out fell short of the control. Consider `O=C(Nc1cccc(/C=C/C(=O)c2nc3ccccc3[nH]2)c1)c1cccc(Cl)c1`, for which the half-maximal inhibitory concentration (IC50) in test [1] turned out to be 1.12 µM; in test [2], 7.83 µM; in test [3] it was 3.37 µM. Moreover, the inhibition in test [4] turned out to be 73%; in test [5], 86%; in test [6], 30.5%; in test [7], 19.5%.

Consider `Cc1ccccc1S(=O)(=O)Nc1cccc(/C=C/C(=O)c2nc3ccccc3[nH]2)c1`, for which the IC50 came out at 0.955 µM in test [1], 4.13 µM in test [2] and 4.06 µM in test [3]. For the same compound, the inhibition was 91.3% in test [4], 71.3% in test [5], 40% in test [6] and 47.8% in test [7].

Regarding `O=C(/C=C/c1ccccc1)c1nc2ccccc2[nH]1`, the inhibition stood at 37.9% in test [4], 35.4% in test [5], 10.1% in test [6] and 13% in test [7].

Regarding `O=C(/C=C/c1cccc(NC(=O)c2ccccc2Br)c1)c1nc2ccccc2[nH]1`, the IC50 was 1.68 µM in test [1], 4.52 µM in test [2] and 6.05 µM in test [3].

Turning to `Cc1ccc(S(=O)(=O)Nc2cccc(/C=C/C(=O)c3nc4ccccc4[nH]3)c2)cc1C`, the IC50 in test [1] was determined as 2.23 µM; in test [2] it was 5.86 µM; in test [3] it was 5.05 µM.

As to `Cc1ccc(S(=O)(=O)Nc2cccc(/C=C/C(=O)c3nc4ccccc4[nH]3)c2)cc1`, the half-inhibitory concentration (IC50) turned out to be 1.99 µM in test [1], 3.22 µM in test [2] and 3.22 µM in test [3]. Moreover, the inhibition in test [4] was 86%; in test [5], 93.8%; in test [6] it was 34.3%; in test [7], 22%.

Regarding `Cc1cc(C)cc(C(=O)Nc2cccc(/C=C/C(=O)c3nc4ccccc4[nH]3)c2)c1`, the IC50 in test [1] is 1.55 µM; in test [2], 24.6 µM; in test [3] it was 4.01 µM.

As to `O=C(Nc1cccc(/C=C/C(=O)c2nc3ccccc3[nH]2)c1)c1cccc(Br)c1`, the IC50 in test [1] came out at 1.55 µM; in test [2], 5.21 µM; in test [3], 4.62 µM.

Regarding `COc1ccc(C(=O)Nc2cccc(/C=C/C(=O)c3nc4ccccc4[nH]3)c2)cc1`, the IC50 in test [1] was determined as 4.88 µM; in test [2] it was 20.1 µM; in test [3], 6.33 µM.

For `CC(C)(F)C[C@H](C[C@@H](c1ccc(-c2ccc(S(C)(=O)=O)cc2)cc1)C(F)(F)F)C(=O)NC1(C#N)CC1`, the IC50 is over 100 µM in test [1], 45.4 µM in test [2] and 12.7 µM in test [3]. Moreover, the inhibition in test [4] was 100%; in test [5], 71.3%; in test [6], 100%; in test [7], 100%.

As for `O=C(/C=C/c1cccc(NS(=O)(=O)c2ccccc2Cl)c1)c1nc2ccccc2[nH]1`, the IC50 amounted to 0.987 µM in test [1], 4.28 µM in test [2] and 4.79 µM in test [3]. The inhibition was determined as 86.5% in test [4], 62.9% in test [5], 32.5% in test [6] and 45.7% in test [7].

`CC(=O)O[C@H]1C(=O)[C@@]2(C)[C@H]([C@H](OC(=O)c3ccccc3)[C@]3(O)C[C@H](OC(=O)[C@H](O)[C@@H](NC(=O)c4ccccc4)c4ccccc4)C(C)=C1C3(C)C)[C@]1(OC(C)=O)CO[C@@H]1C[C@@H]2O` [PACLITAXEL] came in with an IC50 in test [1] of 0.014 µM.

As to `Cc1cc(C)cc(S(=O)(=O)Nc2cccc(/C=C/C(=O)c3nc4ccccc4[nH]3)c2)c1`, the figures for the IC50 in test [1], in test [2] and in test [3] were 1.22 µM, 4.57 µM and 3.33 µM, respectively.

In the case of `COc1cccc(C(=O)Nc2cccc(/C=C/C(=O)c3nc4ccccc4[nH]3)c2)c1`, the half-maximal inhibitory concentration (IC50) in test [1] is 3.68 µM; in test [2], 17.8 µM; in test [3], 4.61 µM.

Turning to `O=c1[nH]cc(F)c(=O)[nH]1` [FLUOROURACIL], the IC50 in test [1] is 8.64 µM; in test [2], 32.6 µM; in test [3] it was 25.2 µM.

With `O=C(/C=C/c1cccc(NC(=O)c2ccccc2Cl)c1)c1nc2ccccc2[nH]1`, the 50% inhibitory concentration (IC50) in test [1] was 1.28 µM; in test [2] it was 4.57 µM; in test [3], 3.69 µM.

For `O=C(Nc1cccc(/C=C/C(=O)c2nc3ccccc3[nH]2)c1)c1ccccc1`, the IC50 was determined as 2.44 µM in test [1], 11.2 µM in test [2] and 8.34 µM in test [3].

`O=C(Nc1cccc(/C=C/C(=O)c2nc3ccccc3[nH]2)c1)c1ccc(Br)cc1`: the IC50 in test [1] is 2.23 µM; in test [2], 7 µM; in test [3] it was 7.31 µM.

With `O=C(/C=C/c1cccc(NS(=O)(=O)c2cccc(Cl)c2)c1)c1nc2ccccc2[nH]1`, the IC50 was 0.737 µM in test [1], 4.16 µM in test [2] and 2.51 µM in test [3]. Besides, the inhibition in test [4] turned out to be 89.2%; in test [5], 78.9%; in test [6] it was 15.2%; in test [7] it was 52.6%.

Regarding `Cc1ccccc1C(=O)Nc1cccc(/C=C/C(=O)c2nc3ccccc3[nH]2)c1`, the IC50 worked out at 1.87 µM in test [1], 5.87 µM in test [2] and 8.29 µM in test [3].

`CC(C)C[C@H](NC(=O)[C@@H]1O[C@H]1C(=O)O)C(=O)NCCCCN=C(N)N`: the inhibition in test [4], in test [5] and in test [6] was 100% in each case.

On to `O=C(/C=C/c1cccc(NS(=O)(=O)c2ccc(Cl)cc2)c1)c1nc2ccccc2[nH]1`, for which the IC50 was 1.96 µM in test [1], 3.82 µM in test [2] and 7.45 µM in test [3]. Besides, the inhibition was 58.1% in test [4], 58% in test [5], 23.8% in test [6] and 89.3% in test [7].

`CCCNC(=O)[C@H]1O[C@@H]1C(=O)N[C@H](C(=O)N1CCC[C@H]1C(=O)O)[C@@H](C)CC` returned an inhibition in test [6] of 100%.

As for `Cc1cccc(C(=O)Nc2cccc(/C=C/C(=O)c3nc4ccccc4[nH]3)c2)c1`, the IC50 in test [1] was found to be 1.42 µM; in test [2], 5.59 µM; in test [3] it was 4.88 µM. Besides, the inhibition in test [4] amounted to 78%; in test [5], 88.5%; in test [6] it was 41.3%; in test [7] it was 45.2%.

Consider `O=C(Nc1cccc(/C=C/C(=O)c2nc3ccccc3[nH]2)c1)c1cc(Cl)cc(Cl)c1`, for which the IC50 was 1.65 µM in test [1], over 100 µM in test [2] and 3.66 µM in test [3].

With `Cc1cccc(S(=O)(=O)Nc2cccc(/C=C/C(=O)c3nc4ccccc4[nH]3)c2)c1`, the Activity result in test [1], in test [2] and in test [3] was “Dose-dependent effect” in each case. For the same compound, the results for the IC50 in test [1], in test [2] and in test [3] were 0.597 µM, 0.886 µM and 0.791 µM, respectively. In addition, the inhibition in test [4] stood at 93.5%; in test [5] it was 92.3%; in test [6], 45.6%; in test [7], 50.1%.

`O=C(/C=C/c1cccc(NS(=O)(=O)c2cc(Cl)cc(Cl)c2)c1)c1nc2ccccc2[nH]1`: the IC50 in test [1] stood at 2.84 µM; in test [2], 20 µM; in test [3] it was 5.95 µM.

Consider `O=C(Nc1cccc(/C=C/C(=O)c2nc3ccccc3[nH]2)c1)c1ccc(Cl)cc1`, for which the figures for the IC50 in test [1], in test [2] and in test [3] were 2.27 µM, 8.41 µM and 7.44 µM, respectively.
